In the library only some 7.2% were active in any assay of this set; here they are far more common.
M1 agonist: activates the M1 muscarinic receptor; CHO-M1 cells, Fluo-4 calcium fluorescence, agonist mode; active compounds read high; B-score at 10 µM; actives 3% (n = 64,000); AID 626;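 active means fluorescence rise, raw or as B-score row- and column-corrected plate score, outside the 99.7% band of its plate's samples, either direction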
BAP1 block: human BAP1 deubiquitinase inhibition. recombinant BAP1, Ub-AMC hydrolysis fluorescence kinetic; active compounds read low. Q92560. calls only at 20 µM. actives 0.48% (n = 72,000). AID 436;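 active means activity remaining at or below 50% of control, provided the compound also passes the data quality filters; inactive means the rest, including low values that fail the filters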;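 further: 100% = DMSO wells rate and 0% = substrate alone blank rate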
hDAT+cocaine: modulates human dopamine transporter uptake under cocaine | LLC-PK1 hDAT cells, [14C]-dopamine uptake with cocaine IC80; actives deviate in either direction | AID 449768 | B-score at 10 µM | Q01959 | actives 1.3% (n = 110,000);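 active means Z score or B-score, a plate-position-corrected score, falls beyond the plate's 99.7% confidence bounds, in either direction; inactive means both scores lie inside the 99.7% bounds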;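 further: scored against the spread of the other compound wells on the same plate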
HEK293 NFkB inh: inhibitors of the PMA/ionomycin-induced NF-kB reporter in HEK293 cells | AID 465 | HEK-293 NF-kB luciferase reporter, luminescence | inhibition, % at 3 µM | actives 0.21% (n = 62,000);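 active means inhibition above the mean of all tested compounds plus 3 SD, cut at about 40% in these data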;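 further: 0% = stimulated DMSO wells and 100% = 10 µM reference inhibitor 5653914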
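Timing: 1 h pretreatment, 16 h stimulation, 37 °C; system: HEK-293 cells with stable firefly luciferase reporter driven by four HIV NF-kB elements; doses: 3 µM once, 0.30% DMSO; measured by: luciferase luminescence; control set: DMSO and 10 µM reference inhibitor; repeats: single test; reagent: PMA plus ionomycin mix as NF-kB-activating stimulus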
M1 antag: M1 muscarinic receptor (rat) antagonism; P08482; CHO-M1 cells, Fluo-4 calcium, ACh EC80 antagonist mode; active compounds read low; B-score at 10 µM; actives 3.4% (n = 64,000); AID 628;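 active means calcium fluorescence response, raw or row-and-column corrected B-score, differing from the plate sample mean either way at a set confidence level, mostly lower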
Target sequence (P08482 whole entry, looked up): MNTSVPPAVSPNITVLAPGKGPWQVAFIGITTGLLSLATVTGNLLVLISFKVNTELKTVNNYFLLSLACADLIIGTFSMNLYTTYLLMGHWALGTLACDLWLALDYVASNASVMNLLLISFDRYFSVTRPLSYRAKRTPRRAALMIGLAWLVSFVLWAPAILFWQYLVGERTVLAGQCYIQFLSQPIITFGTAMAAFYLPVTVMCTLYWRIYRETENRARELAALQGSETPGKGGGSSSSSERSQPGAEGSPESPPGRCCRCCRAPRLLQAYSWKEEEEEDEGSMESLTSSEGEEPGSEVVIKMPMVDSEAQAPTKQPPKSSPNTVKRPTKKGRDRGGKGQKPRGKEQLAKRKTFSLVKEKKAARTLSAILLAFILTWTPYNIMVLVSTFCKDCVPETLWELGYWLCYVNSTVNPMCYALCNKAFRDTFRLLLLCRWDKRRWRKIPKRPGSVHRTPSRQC
D1 allo mod: D1 dopamine receptor (human) allosteric modulation; P21728; HEK293 D1, CRE-luciferase, dopamine EC30 potentiation; actives deviate in either direction; B-score at 10 µM; actives 5.9% (n = 58,000);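 active means luminescence count or its row- and column-corrected plate score outside the 99.7% band of the plate's sample wells, on either side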
* marks the source's active call; other numbers are inactive results; i = inactive; nt = no result given; + = active, no number.

SMILES | M1 agonist | BAP1 block | hDAT+cocaine | HEK293 NFkB inh | M1 antag | D1 allo mod
Clc1ccc(C=Cc2nc(-c3ccccc3)c3ccccn23)cc1 | nt | i | nt | nt | nt | nt
Cc1ccc2[nH]c3c(N4CCN(Cc5ccccc5)CC4)ncnc3c2c1 | 5.6 | i | 2.2 | nt | -1.7 | nt
COC(=O)C1=C[C@@H](C(=O)OC)[C@@H]2C3=C(C(=O)[C@]2(CC(C)C)NC(=O)c2ccccc2)[C@H](C)n2c(=O)n(-c4ccccc4)c(=O)n2[C@@H]3C1 | nt | nt | -2.5* | nt | nt | nt
Cc1nn(-c2ccccc2)c(Cl)c1/C=C1\SC(=S)NC1=O | nt | nt | -4.4* | nt | nt | nt
COc1ccc(OC)c(C2C(C(C)=O)=C(O)C(=O)N2CCN2CCOCC2)c1 (stereo not given) | nt | i | 0.57 | 2 | nt | 0.28
CN1CCN(c2nc(-c3ccncc3)nc3ccccc23)CC1 | -0.93 | i | 0.84 | 6 | -0.28 | -3.8*
COCCNC(=O)CNC(=O)c1nn(-c2ccc(OC)c(Cl)c2)c(=O)c2ccccc12 | nt | nt | -6.8* | nt | nt | nt
Cc1nc(Nc2nc3ccccc3o2)nc2c1CCC2 | 1.5 | i | 0.56 | -19 | -0.54 | -6.1*
CC(C)Oc1ccc(-c2nn(-c3ccccc3)cc2/C=c2\sc3ncnn3c2=O)cc1 | 33* | i | nt | 4 | -0.8 | -0.2
O=C(CSc1ncnc2c1oc1ccccc12)Nc1ccccc1F | 0.09 | i | 0.087 | 0 | 0.74 | 0.62
N#CC1=C(N)C(C#N)(C#N)C(c2cccnc2)C2CCCC=C12 (stereo not given) | 7.9* | i | -0.12 | 0 | 1.4 | -1.2
CC1(C)OC(=O)C(=CNC(CCC(N)=O)C(=O)O)C(=O)O1 (stereo not given) | -0.13 | i | -0.28 | -3 | 1.3* | 0.043
O=C(NCc1ccc(F)cc1)C(=O)NCC1OCCN1C(=O)c1ccc(Cl)cc1 (stereo not given) | nt | nt | 2.4* | nt | nt | nt
O=c1[nH]c2ccc(Cl)cc2c(=O)n1Cc1ccco1 | nt | i | 0.18 | 13 | nt | nt
Cc1ccc(C)n1C1CCS(=O)(=O)C1 (stereo not given) | -0.19 | i | -0.28 | 22 | -0.016 | -4.6*
Cc1ccc2c(COC(=O)c3cnc(C)cn3)cc(=O)oc2c1 | 0.13 | i | nt | 10 | 0.95 | 0.5
Cc1cc(=O)[nH]c2ccccc12 | 0.59 | i | 0.13 | 9 | 0.64 | -0.034
O=C(Cn1nc(C(F)(F)F)c2c1CCCC2)Nc1ccc2c(c1)OCO2 | -0.015 | i | -1.6* | 5 | 0.36 | -0.35
Cc1ccc(CNC(=O)c2cc3c(=O)n(C)c4ccccc4c3n2C)cc1 | nt | nt | -0.83 | nt | nt | nt
CCOC(=O)c1c(NC(=O)c2ccc(OC)cc2OC)sc2c1CCC2 | nt | i | nt | nt | nt | nt
CCOc1ccc(CCNC(=O)C2CCCN(C(=O)N(C)C)C2)cc1OCC (stereo not given) | -0.017 | i | -0.66 | -1 | 0.45 | -7.9*
O=C(Nc1ncc(S(=O)(=O)c2ccc([N+](=O)[O-])cc2)s1)c1ccc(S(=O)(=O)N2CCCCC2)cc1 | nt | i | nt | nt | nt | nt
Cc1cccn2c(=O)c3cc(C#N)c(=NC(=O)c4ccccc4)n(Cc4ccco4)c3nc12 | 19* | nt | nt | 7 | -0.72 | nt
O=c1[nH]c2ccc(S(=O)(=O)Nc3ccc(-c4nnc5n4CCCCC5)cc3)cc2o1 | -0.059 | i | -0.67 | 3 | 0.73 | -5*
CC(NC(=O)c1cccs1)C(c1cccs1)N1CCN(Cc2ccccc2)CC1 (stereo not given) | -0.46 | i | -0.12 | 8 | -1.4 | -2.1*
SMILES | M1 agonist | BAP1 block | hDAT+cocaine | HEK293 NFkB inh | M1 antag | D1 allo mod
COCCNC(=O)C(c1ccc(C)o1)N(Cc1ccc(OC)cc1)C(=O)Cn1nnc2ccccc21 (stereo not given) | 0.64 | i | 1.7 | 3 | 0.35 | 0.73
CC(C)c1ccc(-c2nnn(CCC(=O)O)n2)cc1 | -0.29 | i | -0.55 | -4 | -0.096 | -3.6*
COc1ccc(OC)c(C2=NOC(C(=O)Nc3ccccc3SC)C2)c1 (stereo not given) | nt | nt | -1.5 | nt | nt | nt
O=C(NCc1ccco1)c1nnc(Cc2ccc(Cl)cc2)o1 | nt | nt | 2.6* | nt | nt | nt
CC1=C(C(=O)OC(C)C)C(c2ccccc2Br)C2=C(CC(C)(C)CC2=O)N1 (stereo not given) | nt | i | nt | nt | nt | nt
COc1ccc(-c2cn3c(C)c(C(=O)Nc4ccncc4)sc3n2)cc1 | -0.032 | i | -0.28 | 20 | -0.91 | -3.3*
Cc1ccc(-c2cc(C(=O)NCc3cccnc3)no2)cc1 | 0.11 | nt | 0.44 | -15 | 0.033 | 0.056
